Results: publication PMC10993246 (ACS Omega, 2024)
Residues, ends and D or L forms follow the SMILES beside them.

What was measured:
[1] = test system: L929 cells; experiment: Cell proliferation / cytotoxicity MTT assay; type: cell-based; details: 48 h; for toxicity toward the cells: L929 cells, 10, 25, 50 and 100 μM, IC50 values could not be calculated
Procedure, shortened: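 L929 cells were seeded at 0.5 × 10^4 cells per well and held 24 h in complete medium. Fluorescein-labelled and unlabelled test peptides were then added at 10, 25, 50 and 100 μM for 48 h. MTT was applied for 4 h at 37 °C in the dark, formazan was dissolved in DMSO, and A570 was read. % viability = treated/untreated absorbance; mean ± SD; two-way ANOVA.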

[2] = test system: 3T3 cells; experiment: Membrane penetrability, fixed cells, fluorescence and confocal microscopy; type: cell-based, mouse; details: fixed 3T3 cells, 50 μM in PBS, 6 h, 4 °C, confocal microscopy
[3] = ref 43 (Futaki et al.); cited from earlier work
[4] = test system: mouse fibroblast 3T3 cells; details: cell fixation conditions, ref 36 (Rhee et al.); cited from earlier work

Molecule	toxicity toward the cells [1]	cellular viability at 25 and 50 μM compared to 10 μM ([1]; L929 cells)	localization of CPPs [3]	other results
FITC-VGSLR	does not show any toxicity	increased progressively	–	cell proliferation compared to the untreated cells ([1]; L929 cells, 50 μM, absorbance 570 nm, p < 0.0001): higher proliferation; cell viability at 100 μM ([1]; L929 cells, 100 μM): reduced viability; subcellular localization [2]: localization of the peptide at the nucleus was more than that in the cytoplasm
Tat-(48–60): CPP reported by Futaki et al. (GRKKRRQRRRAHQ; UniProt P04608 48-60, looked up, fragment)	–	–	in both the cytoplasm and nucleus	–
CSIPPEVKFNPFVYLI [C105Y]	–	–	–	localization of the fluorescent-tagged peptide [4]: enriched fluorescence signal in the nucleus in addition to being present in the cytoplasm
CC(C)C[C@H](NC(=O)[C@H](CO)NC(=O)CNC(=O)[C@@H](N)C(C)C)C(=O)N[C@@H](CCCNC(=N)N)C(=O)O [VGSLR] (H-VGSLR-OH)	did not show any significant toxicity	increased progressively	–	–
GRRRRRRRRRPPQ [R9-TAT]	–	–	in both the cytoplasm and nucleus	–
